Bioassay records: PubChem BioAssay, several laboratories
GASC-1 inh = blocks human GASC-1 demethylase activity; GST-JMJD2C(1-420) H3K9me3 demethylation, DELFIA europium; inhibition, % at 2.35 µM; 330,000 compounds, 0.069% hits; Q9H3R0;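 active = more than half of a compound's replicate wells show inhibition beyond 50%, single wells judged on their own value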;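 also: signal counts dimethyl H3K9 product captured on neutravidin plate; 0% = median of DMSO wells and 100% = 0.3 times that DMSO median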
SENP1 inh = blocks the human SENP1 SUMO protease catalytic domain | AID 624204 | 360,000 compounds, 0.21% hits | Q9P0U3 | inhibition, % at 10 µM | recombinant SENP1 catalytic domain, CyPet-SUMO1-YPet FRET cleavage;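 active = inhibition at least 30% at 10 µM, raw YFP signal under a set limit, fluorescence ratio 0.5 to 1.5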;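 also: 0% = enzyme with DMSO and 100% = no enzyme wells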
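Material: hSENP1 catalytic domain, recombinant; medium: Tris pH 8 with BME, BSA, NP40 and catalase; compound: single concentration of 10 µM compound, 0.5% DMSO final; technique: FRET read of cyan and yellow fluorescence; timing: 50 min enzyme reaction, room temperature, light-protected; reagent: SFCypet-SUMO1-SFYpet substrate at 25 nM; control set: no-enzyme low, enzyme-DMSO high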
Arr AP2 block = blocks beta-arrestin peptide binding to AP2 adaptin; FITC-arrestin peptide / GST-AP2 beads, flow cytometry; AP2 beta2 appendage carries R879A mutation; inhibition, % at 10 µM; 340,000 compounds, 0.31% hits; AID 504490;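 active = inhibition above a set limit, near 3 SD of compounds lacking own fluorescence, cut at about 54% in these data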;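 also: plate controls were DMSO wells for no effect and 5 µM unlabelled arrestin peptide for full effect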
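System: GST-AP2 R879A glutathione beads | Also added: FITC-arrestin peptide, 50 nM | Times: 12 min plus 1 h, RT | Signal: Bead flow cytometry, FITC channel | Buffer or medium: PBS with 0.05% Tween 20 and 0.1% BSA | Read-out basis: Percent drop in bead-associated FITC signal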
FAS-TE inh = blocks the thioesterase domain of human fatty acid synthase. P49327. 360,000 compounds, 0.67% hits. recombinant FAS-TE, OMFH fluorogenic substrate, fluorescence endpoint. inhibition, % at 15 µM;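 active = compounds whose normalised, plate-corrected inhibition of enzyme fluorescence in the single-dose primary screen is 50% or more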;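 also: 0% = DMSO with enzyme and 100% = substrate without enzyme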
Target sequence (P49327 whole entry, looked up, the tested form may be a part): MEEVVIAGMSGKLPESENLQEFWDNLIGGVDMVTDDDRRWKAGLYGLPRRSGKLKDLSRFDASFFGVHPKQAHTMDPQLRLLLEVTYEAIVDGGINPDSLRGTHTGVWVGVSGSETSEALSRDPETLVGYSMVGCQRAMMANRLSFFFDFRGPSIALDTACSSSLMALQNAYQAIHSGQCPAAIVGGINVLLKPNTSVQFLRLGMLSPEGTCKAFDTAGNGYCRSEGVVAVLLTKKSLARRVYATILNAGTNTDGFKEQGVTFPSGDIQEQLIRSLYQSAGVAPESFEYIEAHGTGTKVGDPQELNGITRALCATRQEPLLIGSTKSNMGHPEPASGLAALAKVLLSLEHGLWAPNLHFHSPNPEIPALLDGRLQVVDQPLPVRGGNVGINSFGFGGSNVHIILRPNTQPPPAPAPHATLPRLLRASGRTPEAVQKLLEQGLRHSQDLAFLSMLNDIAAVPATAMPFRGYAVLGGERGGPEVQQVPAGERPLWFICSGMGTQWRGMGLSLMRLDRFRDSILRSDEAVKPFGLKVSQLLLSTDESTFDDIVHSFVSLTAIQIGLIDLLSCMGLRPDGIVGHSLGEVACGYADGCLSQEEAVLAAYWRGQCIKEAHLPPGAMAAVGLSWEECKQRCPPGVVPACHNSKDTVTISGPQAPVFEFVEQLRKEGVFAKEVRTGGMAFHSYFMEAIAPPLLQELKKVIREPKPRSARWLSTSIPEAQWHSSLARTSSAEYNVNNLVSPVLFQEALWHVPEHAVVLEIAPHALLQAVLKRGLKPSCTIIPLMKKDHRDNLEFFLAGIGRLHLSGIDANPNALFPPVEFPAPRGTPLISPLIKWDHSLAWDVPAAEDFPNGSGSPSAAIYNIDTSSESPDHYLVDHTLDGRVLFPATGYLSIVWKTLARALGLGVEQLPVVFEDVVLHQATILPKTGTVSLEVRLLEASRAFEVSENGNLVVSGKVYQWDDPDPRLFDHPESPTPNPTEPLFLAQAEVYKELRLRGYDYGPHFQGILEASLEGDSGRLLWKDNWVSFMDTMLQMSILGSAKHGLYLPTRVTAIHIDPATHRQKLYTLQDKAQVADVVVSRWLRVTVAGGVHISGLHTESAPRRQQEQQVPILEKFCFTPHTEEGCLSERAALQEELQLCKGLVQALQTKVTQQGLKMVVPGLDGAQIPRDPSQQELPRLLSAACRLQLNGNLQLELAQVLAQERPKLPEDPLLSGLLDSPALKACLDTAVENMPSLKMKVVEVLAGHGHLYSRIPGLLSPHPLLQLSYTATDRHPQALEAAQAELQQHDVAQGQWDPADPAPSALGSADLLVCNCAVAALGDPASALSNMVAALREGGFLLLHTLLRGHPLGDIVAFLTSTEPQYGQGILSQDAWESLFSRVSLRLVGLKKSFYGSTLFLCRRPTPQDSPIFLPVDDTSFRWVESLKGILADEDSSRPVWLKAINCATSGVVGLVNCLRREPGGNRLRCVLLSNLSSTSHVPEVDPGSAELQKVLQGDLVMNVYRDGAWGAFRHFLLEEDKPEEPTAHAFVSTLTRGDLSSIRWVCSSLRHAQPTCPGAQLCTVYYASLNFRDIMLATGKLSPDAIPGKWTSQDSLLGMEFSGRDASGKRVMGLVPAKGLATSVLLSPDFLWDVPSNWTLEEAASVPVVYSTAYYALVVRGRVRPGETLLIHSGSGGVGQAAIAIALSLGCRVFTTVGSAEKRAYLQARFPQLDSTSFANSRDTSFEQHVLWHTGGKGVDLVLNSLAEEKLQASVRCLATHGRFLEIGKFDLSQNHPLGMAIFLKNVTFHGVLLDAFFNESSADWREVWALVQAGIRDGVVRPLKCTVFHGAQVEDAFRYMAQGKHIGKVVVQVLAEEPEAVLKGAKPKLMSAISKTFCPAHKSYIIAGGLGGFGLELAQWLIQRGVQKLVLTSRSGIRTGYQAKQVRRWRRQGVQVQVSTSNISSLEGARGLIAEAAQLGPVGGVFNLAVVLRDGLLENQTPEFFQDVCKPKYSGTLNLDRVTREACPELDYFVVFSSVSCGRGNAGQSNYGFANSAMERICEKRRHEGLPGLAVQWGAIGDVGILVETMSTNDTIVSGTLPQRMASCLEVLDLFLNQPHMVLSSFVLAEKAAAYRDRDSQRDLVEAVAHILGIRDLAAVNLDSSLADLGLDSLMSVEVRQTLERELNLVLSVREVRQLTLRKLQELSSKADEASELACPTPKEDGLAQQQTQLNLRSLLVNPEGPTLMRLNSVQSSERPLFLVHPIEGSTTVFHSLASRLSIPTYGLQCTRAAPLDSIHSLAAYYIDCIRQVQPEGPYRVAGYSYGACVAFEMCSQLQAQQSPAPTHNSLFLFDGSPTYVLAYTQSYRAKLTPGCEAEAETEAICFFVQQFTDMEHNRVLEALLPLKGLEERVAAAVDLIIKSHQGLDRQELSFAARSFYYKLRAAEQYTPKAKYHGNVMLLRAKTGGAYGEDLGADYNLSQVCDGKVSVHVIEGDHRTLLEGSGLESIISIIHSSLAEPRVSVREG
Arr-AP2 CP1 = blocks beta-arrestin peptide binding to human AP2; AID 504908; inhibition, % at 10 µM; 1,300 compounds, 2% hits; shares compounds with Arr AP2 block; GST-AP2 beads, FITC arrestin peptide binding, flow cytometry; GST-fused beta2-adaptin appendage, R879A mutant;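 active = inhibition above a set limit, roughly 3 SD of non-fluorescent compound noise, cut at about 38% in these data; inactive = inhibition at or below that limit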;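 also: loss of bead fluorescence from 50 nM FITC arrestin peptide bound to appendage; 0% = negative control wells and 100% = excess unlabelled arrestin peptide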
GST-FITC bead = GST-GSH bead binding interference, counter-screen | shares compounds with Arr AP2 block | GST-fluorescein binding to GSH beads, fluorescence | inhibition, % at 10 µM | 1,300 compounds, 2% hits | AID 588338;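 active = inhibition above 50%, about 3 SD of the inhibition seen with non-fluorescent compounds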;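 also: fluorescein maleimide labelled GST captured on 4 micron glutathione beads; higher means more loss of bead fluorescence from quenching or blocked binding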
Numbers without * were called inactive. Most compounds without a hit are left out; they make up all but 1.1% or so of the library.

How did Cc1nc(NC(=O)c2csc3ccccc23)sc1C do in these assays?
GASC-1 inh: -5; SENP1 inh: 2; Arr AP2 block: 26; FAS-TE inh: 6

What do the screens show for `COc1ccccc1NC=C1C(=O)OC2(CCCCC2)OC1=O`?
GASC-1 inh: -2; SENP1 inh: 0; Arr AP2 block: 3; FAS-TE inh: 10

How did NC(=O)c1sc2nc3c(c(-c4ccco4)c2c1N)CCCC3 do in these assays?
GASC-1 inh: -6; SENP1 inh: 13; Arr AP2 block: 15; FAS-TE inh: -1

What do the screens show for `CN1CCN(/C=N/C2=C(C#N)C(c3ccccc3)C3=C(CC(C)(C)CC3=O)O2)CC1` (stereo not given)?
GASC-1 inh: 0; SENP1 inh: 1; Arr AP2 block: 3; FAS-TE inh: -1

How did Cc1cccc(NS(=O)(=O)c2cccc(C(=O)NCC3(N4CCOCC4)CCCCC3)c2)c1 do in these assays?
SENP1 inh: 0; Arr AP2 block: -3; FAS-TE inh: 1; Arr-AP2 CP1: 0; GST-FITC bead: -2

What do the screens show for `Cc1ccccc1OCC(=O)Nc1cccc2nsnc12`?
GASC-1 inh: 4; SENP1 inh: -30; Arr AP2 block: 101*; FAS-TE inh: 8; Arr-AP2 CP1: 9; GST-FITC bead: -10

Results for COC(=O)CNC(=O)C12CC3(C)CC(C)(CC(C)(C3)C1)C2 ?
GASC-1 inh: 5; SENP1 inh: 0; Arr AP2 block: 59*; FAS-TE inh: -8; Arr-AP2 CP1: -7; GST-FITC bead: -1

How did CCN(CC)S(=O)(=O)c1cccc(C(=O)N/N=C/c2cc(OC)c(O)c(OC)c2)c1 do in these assays?
GASC-1 inh: 5; SENP1 inh: 4; Arr AP2 block: 60*; FAS-TE inh: -15; Arr-AP2 CP1: -3; GST-FITC bead: 1

What do the screens show for `COc1ccc(NC(=O)c2ccco2)cc1NC(=O)c1ccccc1[N+](=O)[O-]`?
GASC-1 inh: -1; SENP1 inh: 2; Arr AP2 block: 55*; FAS-TE inh: 0; Arr-AP2 CP1: 3; GST-FITC bead: 3

What do the screens show for `COc1ccc(OC)c(C2=NOC(C(=O)NCC3CCCO3)C2)c1` (stereo not given)?
GASC-1 inh: -4; SENP1 inh: 3; Arr AP2 block: -2; FAS-TE inh: -2

What do the screens show for `Cc1ccc(N(CCC#N)C(=O)COC(=O)c2ccccn2)cc1`?
GASC-1 inh: -10; SENP1 inh: -2; Arr AP2 block: 69*; FAS-TE inh: -5; Arr-AP2 CP1: -6; GST-FITC bead: -1

How did Cc1cccc(NC(=O)CCS(=O)(=O)c2ccc3c(c2)oc(=O)n3C)c1 do in these assays?
GASC-1 inh: -6; SENP1 inh: 0; Arr AP2 block: 23; FAS-TE inh: -2

Results for O=C(NN1C(=O)c2ccccc2NC1c1ccoc1)c1ccc([N+](=O)[O-])cc1 (stereo not given) ?
GASC-1 inh: -6; SENP1 inh: 2; Arr AP2 block: 57*; FAS-TE inh: 30; Arr-AP2 CP1: 0; GST-FITC bead: -8

How did COc1cc2c(cc1NC(=O)C(C)Sc1ccc(NC(C)=O)cc1)oc1ccccc12 (stereo not given) do in these assays?
GASC-1 inh: 8; SENP1 inh: -6; Arr AP2 block: 0; FAS-TE inh: 27; Arr-AP2 CP1: 2; GST-FITC bead: -7

How did CN(c1ccccc1)c1nc(N)c(C#N)c(CC#N)c1C#N do in these assays?
GASC-1 inh: 10; SENP1 inh: 2; Arr AP2 block: 62*; FAS-TE inh: -7; Arr-AP2 CP1: -11; GST-FITC bead: -3

How did CCC(C(=O)Nc1ccc2c(c1)OCCO2)n1c(=O)[nH]c2ccccc2c1=O (stereo not given) do in these assays?
GASC-1 inh: 12; SENP1 inh: -1; Arr AP2 block: 21; FAS-TE inh: -5; Arr-AP2 CP1: -3; GST-FITC bead: -2

Results for Cc1ccc(SCC(=O)NNC(=O)CCS(=O)(=O)c2ccc(C)cc2)cc1 ?
GASC-1 inh: -3; SENP1 inh: 0; Arr AP2 block: 54*; FAS-TE inh: -6; Arr-AP2 CP1: 2; GST-FITC bead: -2

How did Cc1ccc(NC(=O)NN(C)c2c(Cl)c(Cl)nn2C)cc1 do in these assays?
GASC-1 inh: -2; SENP1 inh: -1; Arr AP2 block: 3; FAS-TE inh: 0

How did CCn1cc(C(=O)NCCc2ccc(C)cc2)c(=O)c2cc(S(=O)(=O)N(C)C)ccc21 do in these assays?
GASC-1 inh: -6

What do the screens show for `CC(=O)C1=C(O)C(=O)N(c2ccc(S(N)(=O)=O)cc2)C1c1ccc([N+](=O)[O-])cc1` (stereo not given)?
GASC-1 inh: 12; SENP1 inh: 1; Arr AP2 block: 97*; FAS-TE inh: -4; Arr-AP2 CP1: -2; GST-FITC bead: -7

How did COc1ccc(CNCc2cc3c(cc2[N+](=O)[O-])OCO3)cc1 do in these assays?
GASC-1 inh: 9; SENP1 inh: -6; Arr AP2 block: -3; FAS-TE inh: -1

Results for COC1Cc2ccccc2N(C(=O)N2CCN(CCO)CC2)c2ccccc21 (stereo not given) ?
GASC-1 inh: -1; SENP1 inh: -7; Arr AP2 block: -1; FAS-TE inh: -9

How did COc1ccc2oc(C(=O)Nc3nc(C)cs3)c(C)c2c1 do in these assays?
GASC-1 inh: 3; SENP1 inh: -28; Arr AP2 block: 63*; FAS-TE inh: 3; Arr-AP2 CP1: -2; GST-FITC bead: 7

How did CN(C)c1ccc(NC(=O)COC(=O)Cn2nnc3ccccc32)cc1 do in these assays?
GASC-1 inh: 0; SENP1 inh: 3; Arr AP2 block: 61*; FAS-TE inh: -11; Arr-AP2 CP1: -5; GST-FITC bead: -9

How did CCC(C)N(C(=O)COC(=O)c1ccccc1SCC(=O)N1CCCC1)C1CCS(=O)(=O)C1 (stereo not given) do in these assays?
GASC-1 inh: 5; SENP1 inh: 0; Arr AP2 block: 54*; FAS-TE inh: -5; Arr-AP2 CP1: 8; GST-FITC bead: -2

How did Cc1cc(NC(=O)COC(=O)CCS(=O)(=O)c2cc(Cl)ccc2Cl)no1 do in these assays?
GASC-1 inh: 1; SENP1 inh: 3; Arr AP2 block: 57*; FAS-TE inh: -10; Arr-AP2 CP1: -11; GST-FITC bead: 11

How did CCOC(=O)c1cnn(-c2ccc(C(C)C)cc2)c1NC(=O)C1CCC1 do in these assays?
GASC-1 inh: 3; SENP1 inh: -1; Arr AP2 block: 99*; FAS-TE inh: -7; Arr-AP2 CP1: -4; GST-FITC bead: 0

Results for COc1ccc(-n2nc(C(=O)Nc3ccc4c(c3)OCO4)c3ccccc3c2=O)cc1 ?
GASC-1 inh: -3; SENP1 inh: 1; Arr AP2 block: 37; FAS-TE inh: 24

Results for COc1cc2c(cc1NC(=O)Nc1ccc(C)cc1)oc1ccccc12 ?
GASC-1 inh: 11; SENP1 inh: 2; Arr AP2 block: 12; FAS-TE inh: 29; Arr-AP2 CP1: -8; GST-FITC bead: 9
